From ChEMBL document CHEMBL4513216, “Probing the Open Global Health Chemical Diversity Library for Multistage-Active Starting Points for Next-Generation Antimalarials” (ACS Infect Dis, 2020)

Assay: Toxicity liver stage against HepG2, at 10uM
Assay type: cell-based
Set-up: test concentration 10 uM, cell line HepG2-A16-CD81EGFP
Conditions: human, HepG2-A16-CD81EGFP cells; read-out: INHIBITION
How it was run: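 Uninfected HepG2-A16-CD81EGFP cells, 3 × 10^3 per well, 1536-well, plated on prespotted compound at 10 μM final, parasite-free screening media added to match infected plates; puromycin 10 μM positive, DMSO 0.5% negative; run in parallel with 48 h PbLuc assay at 37 °C, 5% CO2; viability by CellTiter-Glo luminescence, normalized to controls.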

SMILES | cytotoxicity at 10 µM [%]
O=C(CC1CCCO1)N1CCCN(c2cccnn2)CC1 (stereo not given) | -7.72
Cc1nn(C)cc1NC(=O)CC1CCN(CCc2ccccc2)CC1 | -4.92
CCS(=O)(=O)N1CCc2nc(N3CCCC3)nc(N(C)C)c2CC1 | 14.3
CC1CCN(c2nc3cn(Cc4cccc(F)c4)c(=O)c-3c[nH]2)CC1 | 4.52
COCCCN1C(=O)c2ccc(C(=O)NCCc3c[nH]cn3)cc2C1=O | -3.76
CC(NC(=O)NCCCc1n[nH]c(N)c1C#N)c1ccccc1 (stereo not given) | -7.21
CN(CCc1ccccn1)C(=O)Nc1cccnc1N1CCCC1 | -27.2
Cc1nc(C)n(C2CCCN(C(=O)c3cn4c(C)cccc4n3)C2)n1 (stereo not given) | -7.72
CN(C)CC(=O)N1Cc2nnn(C)c2C(COCc2ccccn2)C1 (stereo not given) | 9.26
CCc1ccc(-c2cn3c(C(=O)N[C@H](C(N)=O)[C@@H](C)O)csc3n2)cc1 | 7.69
Cc1nc(C)n(CC2CCCN2c2ncnc3ccsc23)n1 (stereo not given) | 7.61
Cn1cc(-c2nc(CN3CCN(CCO)CC3)cs2)cn1 | -2.66
CO[C@@H]1CN(c2ccccc2)S(=O)(=O)[C@@]12CCN(Cc1ccccc1)C2 | 3.51
Cc1cc(C(=O)N2CCOCC2c2nc(C)c[nH]2)nc(O)n1 (stereo not given) | 2.85
Cc1cc(NCCC(=O)NC2CCS(=O)(=O)C2)nc(-c2ccncc2)n1 (stereo not given) | -6.74
CCC1(CC)C(=O)NC(=O)N/C1=N/c1cccc(OC)c1 | -51.8
c1ccc(CCN2CCCC2c2cccc(Nc3nccs3)n2)cc1 (stereo not given) | 8.91
O=C(C1CCCOC1)N1CCN(CC(F)(F)F)c2ccccc21 (stereo not given) | 8.09
c1ccc2oc(CN3CCOC(Cn4cccn4)C3)nc2c1 (stereo not given) | -18.2
COCC(=O)NCc1cc(=O)n2c(n1)CN(Cc1ccncc1)CCC2 | -99.9
CSc1nccc(NCc2cc3n(n2)CCCN(C(=O)C2CCC2)C3)n1 | -118
O=C(NS(=O)(=O)c1cccc(C(F)(F)F)c1)c1cnsn1 | -2.98

SMILES | cytotoxicity at 10 µM [%]
Cc1csc(C2CCCN(C(=O)c3cnc4n[nH]c(C)c4c3)C2)n1 (stereo not given) | -9.39
COc1ccc(CNCC2CC2)cc1F | -22
CCc1nnc2n1CCN(C(=O)c1ccc3cc[nH]c3c1)C2 | -6.43
Cc1nn(C)c(N2CCOCC2)c1CNCc1ccc2c(c1)OCO2 | -17.8
CC(NC(=O)CCOc1ccccc1Cl)c1nnc2n1CCC2 (stereo not given) | -6.46
CSCC[C@H](N)C(=O)NCc1cc2n(n1)CCCN(C1CCCCC1)C2 | -15.3
CCC(CC)n1ncc(C(=O)NS(=O)(=O)c2ccsc2)c1C | -3.01
CCNC(=O)[C@@H]1CCCN1[C@@H](C(=O)NC)C1CC1 | -2.39
Oc1nnc(-c2cccs2)c2sc(N3CCCCC3)nc12 | 7.52
CC1(C)CC(C(=O)N2CCC3(CCC(=O)N(C4CC4)C3)CC2)CCO1 (stereo not given) | 0.868
CC(C)c1nc(C2CCCN2c2ncc(C(N)=O)cc2Cl)no1 (stereo not given) | 13.4
Cc1ncc(C(=O)NCCNc2ncccn2)s1 | 3.79
NC(=O)c1ccc(C2CCCN2C(=O)CCn2nnc3ccccc32)s1 (stereo not given) | 3.92
CCn1cnnc1CNC(=O)NC(C)c1ccc(Cl)s1 (stereo not given) | -23.1
Cc1noc(CCCC(=O)NCC(c2ccco2)N2CCCCC2)n1 (stereo not given) | 13.1
Cc1cnn(CC2CCCN2CCc2nc3ccccc3c(=O)[nH]2)c1 (stereo not given) | -5.79
COc1ccc(CCN)cc1-c1ccc(O)cc1 | -3.05
CCOCC(=O)NCC1Cn2nnc(-c3cccc(F)c3)c2CO1 (stereo not given) | -1.29
Cc1nc(C)n(CC2CCCN2Cc2cc(-c3cccs3)on2)n1 (stereo not given) | -0.367
Cc1n[nH]c(C2CN(CCNC3CCCCC3)CCO2)n1 (stereo not given) | -8.29
Cc1cnc(CN(Cc2ccc(C#N)cc2F)C2CCN(C)C2)o1 (stereo not given) | 0.172
COCCCNc1cc(C(=O)N2CCOCC2)ccc1C | 7.1

SMILES | cytotoxicity at 10 µM [%]
Cc1nc(C)n(CC2CCCN2CCc2ccncc2)n1 (stereo not given) | -7.3
Cc1csc(CNc2ccc(-c3nc(C4CC4)no3)cn2)n1 | -16.2
COCC(NC(=O)NCc1sccc1C)c1ccco1 (stereo not given) | -3.25
Cc1cccc(C)c1OC1CN(Cc2cnn(C)c2)C1 | 7.97
COc1cccc(CC2CN(C3CC(C)(C)NC(C)(C)C3)CCO2)c1 (stereo not given) | -91.7
CC(C)c1noc(CCCC(=O)NCC2CCS(=O)(=O)C2)n1 (stereo not given) | -22.3
Cc1cnn(CCNc2ncnc3c2CCN(CC2CCOC2)CC3)c1 (stereo not given) | -4.24
Cc1cc(C(=O)N2CCN(Cc3ccsc3)CC2)c(C)n1C1CC1 | -1.94
Cc1ccc(-c2ccc(Cl)nn2)cc1S(N)(=O)=O | -12.3
O=C(NCCCn1cnnc1)C1CCCN(C2CCCC2)C1 (stereo not given) | -0.121
CO[C@H]1CN(C(=O)OC(C)(C)C)CC1NCc1ccoc1 (stereo not given in full) | -51.8
COCCN1C[C@@H]2[C@@H](OC)CCN(C(=O)Cc3ccccc3)[C@@H]2C1 | 3.5
CC1CN(Cc2ccccc2)CCCN1CCS(C)(=O)=O (stereo not given) | -1.4
CCNC(=O)N(C)C(c1cccnc1)C(C)C (stereo not given) | -10.2
O=C(COCc1ccccc1Cl)N1CCN(c2ccc(Br)cn2)CC1 | 46.6
CCCc1nc(CN2CCOC(CNc3cccnn3)C2)cs1 (stereo not given) | -6.71
Cc1cccc(CN2CCC3(CCN(Cc4ccccn4)C3)C2=O)c1 (stereo not given) | 12
CCOc1ncccc1CNC(=O)N1CCCC1c1cc(C)no1 (stereo not given) | 23.7
COCC1c2nnn(CC3CC3)c2CCN1C(=O)c1cccc(F)c1 (stereo not given) | -8.31
Cc1cc(NC(=O)CNC2CCCN(c3cccnn3)C2)on1 (stereo not given) | 5.98
Cc1nn(C)c(C)c1C1CCCN1Cc1cccc(C(N)=O)c1 (stereo not given) | -10.2
O=C(NCc1cc[nH]n1)NCC(O)COc1cccc(F)c1 (stereo not given) | 10.3

SMILES | cytotoxicity at 10 µM [%]
CCc1cc(N2C[C@H](C3CC3)[C@@H](N)C2)nc(N2CCOCC2)n1 | -1.47
O=C(CCOCC(F)(F)F)N1CCCC(n2ccnc2)C1 (stereo not given) | -8.14
COc1cccc(N2CCN(Cc3ccc4ccn(C)c4c3)CC2=O)c1 | 17.3
COc1ccc(OC)c(C(O)CN2CCC(N3CCC(C)CC3)CC2)c1 (stereo not given) | -25.5
CC(C)NC(=O)c1ccc2c(c1)C(c1nc[nH]n1)CN2C (stereo not given) | -141
O=C(NC1CCS(=O)(=O)C1)c1ccccc1SCc1cscn1 (stereo not given) | -1.53
NC(=O)NC(=O)CCN1CCC(C(=O)c2cc(F)ccc2F)CC1 | 9.69
CCNC(=O)[C@@H]1C[C@H](NC(=O)c2ccccc2C#N)CN1CCCSC | -12.7
CC(C)CN1CCCC(c2nc(O)c3cc(F)ccc3n2)C1 (stereo not given) | 10.3
COCc1nc(C(=O)N2CCCC2c2cccs2)cs1 (stereo not given) | -5.16
CC(OCC1CC1)C(=O)Nc1cccc(C(=O)Nc2ccccn2)c1 (stereo not given) | 2.56
CN1CCN(C2CCN(CCOc3ccccc3F)CC2)C1=O | 0.174
CC(C)c1cc(C(=O)NCC2CCCN(C(C)C)C2)n(C)n1 (stereo not given) | -1.75
CN(c1ccccc1)S(=O)(=O)c1cc2c(c(C(=O)O)c1)OCCO2 | -9.47
CCN1CC2(CC1=O)CN(C(=O)c1ccsc1)CCN(C(=O)N(C)C)C2 (stereo not given) | 3.01
COc1cccc(CN2CCCCCC2c2cccc(F)c2)c1O (stereo not given) | 5.02
O=S(=O)(C1CC1)N1C[C@H]2CCC[C@@]2(COc2ccccn2)C1 | -3.47
Cc1c(Cl)cccc1OCC(=O)NC1(C#N)CCSC1 (stereo not given) | 37.8
Cc1ccccc1C(=O)N1C[C@@H](O)[C@H](N2CCOCC2)C1 | 9.3
CCN(CC)C(=O)[C@@H]1C[C@H](NC(=O)c2cccn2C(C)C)CN1C | 7.57
COCC(C)NC(=O)N(C)Cc1cc(C)on1 (stereo not given) | 6.27
CCS(=O)(=O)CC(C)N(C)C(=O)COc1ccccc1C#N (stereo not given) | -3.51

SMILES | cytotoxicity at 10 µM [%]
CN(CCCN1CCCC1)[C@@H]1c2ccccc2C2(CCNCC2)[C@H]1O | -3.99
CCn1ccnc1CN1CCC(CCC(=O)Nc2ccccc2Cl)CC1 | -26.5
CCn1cnnc1CNC(=O)NC(C)c1ccccn1 (stereo not given) | -17.6
CSCCCN1C[C@H](NC(=O)c2ccc(C#N)nc2)[C@@H](C2CC2)C1 | 2.72
CCn1nc(C)c(CNCCn2cc(C)cn2)c1C | -4.91
Cc1nc[nH]c1CN1CCN(C(=O)C2CC2)[C@H]2CS(=O)(=O)C[C@H]21 | 0.855
CCCN1C(=O)C2(CCCCC2)NC1c1cn(C)c(=O)n(C)c1=O (stereo not given) | 4.45
NC(=O)C1CCN(c2nc3nccc(-c4cccnc4)c3c(=O)[nH]2)CC1 | 12.1
O=C(Cc1ccc(F)c(Br)c1)NC1CCN(CC(F)F)CC1 | -22
NC(=O)CNC(=O)c1ccc(CNCc2ccc(F)cc2F)cc1 | -43.4
CN(C1CCN(c2ccccn2)CC1)S(=O)(=O)N1CCOCC1 | -5.23
CNc1nc2c(s1)C(c1ccc(Cl)cc1Cl)CC(=O)N2 (stereo not given) | 7
Cc1nc(C2CCCN(C(=O)c3ccc(OCC4CC4)nc3)C2)no1 (stereo not given) | -4.41
Cc1nc(CN(C)C2CCN(Cc3nc4c(F)cccc4[nH]3)C2)no1 (stereo not given) | -4.09
O=C([C@@H]1CCS(=O)(=O)[C@@H]2CN(c3ncccn3)C[C@@H]21)N1CCOCC1 | -100
CN(CC1(O)CCN(c2ccnc3ccncc23)CC1)C(=O)CCN | -6.86
CS(=O)(=O)NCC(=O)N[C@H]1CN(CC2CC2)C[C@@H]1c1ccccc1 | -0.29
CCn1nc(C)c2nnn(CC(=O)Nc3ccccc3F)c(=O)c21 | 5.37
O=C1CCOCCN1Cc1ccc(Cl)c(F)c1 | -3.31
Cc1ccc2snc(C(=O)N3CCN(C(=O)NCCC(C)C)CC3)c2c1 | -0.964
CN(CCO)C[C@@H]1CN(C2CCN(c3ccccc3Cl)CC2)C[C@@H]1CO | -9.22
N#Cc1cccc(CN2C[C@@H]3CN(c4ncccn4)C[C@@H]3C2)c1 | 8.04
